SR-BI HDL uptake: blocks mouse SR-BI lipid uptake from DiI-HDL | inhibition, % at 12.5 µM | ldlA[mSR-BI] CHO cells, DiI-HDL uptake fluorescence, 3 h | Q61009 | 0.96% of 320,000 active;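 active = mean replicate inhibition of at least 70% and a set share of replicates each scoring 70 or more; inconclusive = meets just one of the two criteria; inactive = fails both criteria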
Target sequence (Q61009 whole entry, looked up): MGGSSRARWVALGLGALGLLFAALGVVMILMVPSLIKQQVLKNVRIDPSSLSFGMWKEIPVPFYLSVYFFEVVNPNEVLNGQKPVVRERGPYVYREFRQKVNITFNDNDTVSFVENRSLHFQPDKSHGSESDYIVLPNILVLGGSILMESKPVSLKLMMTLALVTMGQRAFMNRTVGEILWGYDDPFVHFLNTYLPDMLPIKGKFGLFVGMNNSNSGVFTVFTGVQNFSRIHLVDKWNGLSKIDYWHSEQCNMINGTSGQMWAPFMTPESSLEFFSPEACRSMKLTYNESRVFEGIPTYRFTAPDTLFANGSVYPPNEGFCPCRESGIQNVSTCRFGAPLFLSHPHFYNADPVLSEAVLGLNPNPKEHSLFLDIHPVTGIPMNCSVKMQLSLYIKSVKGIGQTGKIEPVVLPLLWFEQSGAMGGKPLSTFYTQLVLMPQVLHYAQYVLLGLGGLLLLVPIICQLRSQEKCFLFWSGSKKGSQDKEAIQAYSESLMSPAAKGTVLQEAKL
SMARCA2 activ: SMARCA2 function activation, primary screen; MG213 cells, MMTV-luciferase reporter, dexamethasone, overnight; activation, % at 9.1 µM; 1% of 370,000 active; AID 652017; in the data active = activation above about 7.8%
SR-BI uptake up: activators of SR-BI mediated HDL lipid uptake | CHO ldlA[mSR-BI] cells, DiI-HDL uptake fluorescence, 3 h; 100 = double the neutral-control signal | activation, % at 12.5 µM | 0.096% of 320,000 active | AID 504775;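 active = mean replicate activation of at least 60% and every replicate at or above 60%; inconclusive = mean or all-replicate condition met, but not both; inactive = mean below 60% and not all replicates reaching 60%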
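Assay system: CHO ldlA[mSR-BI] cells, LDL receptor-null, SR-BI overexpressing; medium: Ham's F12 with 0.5% BSA, HEPES 25 mM, pH 7.4; also added: DiI-HDL 10 µg/mL; timing: 3 h uptake period with compound, 37 °C; signal: DiI fluorescence, bottom read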
Yeast superoxide: yeast age-related superoxide inhibition as caloric restriction mimetic | 0.18% of 330,000 active | S. cerevisiae aged cells, superoxide DHE fluorescence; hits give low values | superoxide response (% of plate mean), % at 10 µM;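 active = superoxide response under a set limit, about three screen SD below normal, cut at about 65% in these data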;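 note: yeast aged for seven days with compound at 30 °C before DHE staining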
Lipid droplet: modulators of hepatic lipid droplet formation; AML12 mouse hepatocytes, oleate lipid droplets, BODIPY imaging; inhibition, % at 6.5 µM; 0.4% of 240,000 active;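 active = lipid droplet intensity inhibited by at least 50%, with more than 500 cells counted; inconclusive = wells with under 300 cells, treated as cytotoxic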
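Assay system: AML12 hepatocytes (mouse) / Also added: 100 µM oleic acid challenge / Times: overnight treatment with compound plus oleate / Detection: high-content imaging of BODIPY-stained droplets and DAPI nuclei / Evaluation: % inhibition of lipid droplet signal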
AHR act: activates the human aryl hydrocarbon receptor. P35869. AID 2796. 2.5% of 320,000 active. AHR-responsive luciferase reporter cells, luminescence. activation, % at 5 µM; in the data active = activation above about 47%
Hits are given with their value; 0 = inactive; ? = inconclusive; - = no result shown. In the library only some 4.3% were active in any assay of this set; here they are far more common.

SMILES | SR-BI HDL uptake | SMARCA2 activ | SR-BI uptake up | Yeast superoxide | Lipid droplet | AHR act
CCCOc1ncnc2c1[nH]c1ccccc12 | 0 | 0 | 0 | 0 | - | 79.9
COC(=O)c1cccc(NC(=O)/C=C/c2cccc([N+](=O)[O-])c2)c1 | 73 | 0 | 0 | 0 | - | 0
COc1cccc(CNC(=O)[C@H]2CCCN2C(=O)[C@H]2CCCN2C(=O)N2CCCCC2)c1 | - | 0 | - | - | - | -
Cn1c(C(=O)NC2CCCCCC2)cc2c(=O)n(C)c3ccccc3c21 | 0 | 0 | 0 | 0 | - | 51
COc1ccc(-c2nc(-c3cccs3)c(-c3cccs3)[nH]2)cc1OC | 0 | 0 | 0 | 0 | 0 | 50
Cc1cc(C)cc(NC(=O)Nc2ccc3c(c2)N(C)C(=O)CS3)c1 | 0 | 0 | 0 | 0 | - | 71
O=C(CSc1ccc(-c2cccnc2)nn1)Nc1ccc(F)cc1F | 0 | 0 | 0 | 0 | 0 | 65
O=C(c1cnn2c(C(F)(F)F)cc(-c3ccc(Br)cc3)nc12)N1CCOCC1 | 0 | 0 | 0 | - | - | -
NNc1nc(Nc2ccccc2)nc(N2CCCCC2)n1 | 0 | 0 | 0 | 0 | 0 | 0
Cc1cc(C)c2nc(NNC(=O)c3ccc(S(=O)(=O)N4CCc5ccccc5C4)cc3)sc2c1 | 133.2 | 0 | 0 | 0 | 0 | 0
COc1ccc(-c2noc(C3CCCN(C(=O)N[C@@H]4C[C@H]4c4ccccc4)C3)n2)cc1 (some centres not stated) | - | 0 | - | - | - | -
CCOC(=O)c1nnc(-c2ccc(C)cc2)nc1Sc1ccc(Cl)cc1 | 0 | 0 | 0 | 0 | 0 | 0
Cc1csc(NC(=O)c2ccc3ccccc3n2)n1 | 0 | 0 | 0 | 0 | - | 73.7
O=C(OCc1cn(Cc2cccc(C(F)(F)F)c2)nn1)N1CCOCC1 | - | 0 | - | - | - | -
COc1ccc(C)cc1NC(=O)C(OC(=O)c1cnc(C)cn1)c1ccccc1 (configuration not stated) | 0 | 0 | 0 | 0 | - | 60
CCN(CC)c1ccc(/C=N/NC(=O)CNC(=O)c2ccccn2)cc1 | 0 | 0 | 0 | 0 | 0 | 60.3
COc1ccc(NC(=O)c2cc3c(-c4ccc(OC)c(OC)c4)nn(C)c3s2)cc1OC | 0 | 0 | 0 | 0 | 0 | 0
O=C(Nc1csc([N+](=O)[O-])c1)Nc1ccccc1Cl | 0 | 0 | 0 | 0 | 0 | 0
COc1ccc(NC(=O)CSc2nc3c(cc2C#N)CN(C)CC3)cc1 | 0 | 0 | 0 | 0 | 0 | 0
O=C(N[C@@H](Cc1cccnc1)C(=O)N1CCC[C@H]1C(=O)NCCc1ccccc1Cl)c1ccccc1 | - | 0 | - | - | - | -
C=C(C)C(COc1c2occc2cc2ccc(=O)oc12)OC(C)(C)C(O)COc1c2occc2cc2ccc(=O)oc12 (configuration not stated) | 0 | 0 | 0 | 0 | - | 77.6
O=C(/C=C/c1ccccc1F)c1cccc([N+](=O)[O-])c1 | 0 | 0 | 0 | 0 | 0 | 58
CCOc1cc(C(=O)N/N=C\c2cn(CC)nc2C)cc(OCC)c1OCC | 81.2 | 0 | 0 | 0 | 0 | 0
C[C@@H]1CCN(C2CC2)S(=O)(=O)c2c(cccc2N2CC[C@H](N(C)C)C2)O1 | - | 0 | - | - | - | -
O=[N+]([O-])c1ccc(O)c(C=Nc2cccc3ccccc23)c1 | 0 | 0 | 0 | 0 | 0 | 52
SMILES | SR-BI HDL uptake | SMARCA2 activ | SR-BI uptake up | Yeast superoxide | Lipid droplet | AHR act
Cc1cc2c(c(=O)o1)[C@@]1(C(=O)N(C)c3ccccc31)C1=C(CC(C)(C)CC1=O)O2 | - | 0 | - | - | - | -
C=CCN1[C@H](C#N)[C@@H](c2ccc(C#Cc3cccc(OC)c3)cc2)[C@H]1CO | - | 0 | - | - | - | -
O=C(Nc1ccc(F)cc1)N(Cc1cccs1)Cc1cc2cc3c(cc2[nH]c1=O)OCO3 | 0 | 0 | 0 | 0 | 0 | 53.6
COc1cc(/C=N/Nc2nc(N3CCCCC3)nc(N3CCCCC3)n2)ccc1OC(=O)c1ccco1 | - | - | - | 0 | 0 | 0
O=C(Nc1nccs1)c1sc2ccccc2c1Cl | 0 | 0 | 0 | 0 | 0 | 47
C#CCN1C(=O)[C@]2(OCCC=C[C@H]2C)c2cc(OC)ccc21 | - | 0 | - | - | - | -
C=CCn1c(Cc2ccccc2)nnc1SCc1nc2ccccc2c(=O)[nH]1 | 0 | 0 | 0 | 0 | 0 | 0
CC(=O)c1ccc(NS(=O)(=O)c2ccc(N)cc2)cc1 | 0 | 0 | 0 | 0 | 0 | 0
Cc1cc(C)c2[nH]c3nc(SCC(=O)O)nnc3c2c1 | 0 | 0 | 0 | 0 | - | 49.6
CCCCOc1ccc(C(=O)NC2CCCCN(C)C2=O)cc1 (configuration not stated) | - | 0 | - | - | - | -
Cc1ccccc1NC(=O)CSc1nc(Nc2ccccc2)nc(N2CCOCC2)n1 | 80.6 | 0 | 0 | 0 | 0 | 0
N/C(=N\OC(=O)c1ccc(Br)cc1)c1ccncc1 | 0 | 0 | 0 | 0 | 0 | 0
COC(=O)[C@]12C[C@H](CC(=O)NCc3cccc4ccccc34)C(=O)N(Cc3ccco3)C1=C[C@H](COCc1ccccc1)O[C@@H]2C | - | 0 | - | - | - | -
Cc1ccc(O)c(NC(=O)c2ccc3c(c2)C(=O)N(CC(C)C)C3=O)c1 | 0 | 0 | 0 | 0 | 0 | 73.3
COc1cccc(C(=O)Nc2ccc(NC(=O)C3C4C=CC(C4)C3C(=O)O)cc2)c1 (configuration not stated) | 0 | 0 | 0 | 0 | 0 | 73
COc1ccc(C(=O)NC(=S)Nc2ccccc2F)cc1 | 0 | 0 | 0 | 0 | 0 | 0
Cc1nnc(N/N=C/c2ccc(Br)cc2)n1N | 0 | 0 | 0 | 0 | 0 | 0
COc1ccccc1C(O)Cc1nc2ccccc2n1C (configuration not stated) | 0 | 0 | 0 | 0 | 0 | 0
Fc1ccccc1/C=N/Nc1ncnc2ccccc12 | 0 | 0 | 0 | 0 | - | 0
O=C(NN=Cc1ccccc1O)c1cccc([N+](=O)[O-])c1 | 129 | 0 | 0 | - | - | -
CC1Cc2ccccc2N1C(=O)CSc1nnnn1Cc1ccccc1 (configuration not stated) | 0 | 0 | 0 | 0 | - | 47.7
CCC(=O)Nc1nnc(Cc2ccccc2)s1 | 0 | 0 | 0 | 0 | 0 | 0
C[C@@H]1CN(C(=O)OC(C)(C)C)CCN1c1ccc(Br)c(C#N)c1 | - | 0 | - | - | - | -
NNc1nc(-c2ccccc2)cc(-c2ccc(Br)cc2)n1 | 0 | 0 | 0 | 0 | 0 | 69.2
Cc1cc(C)cc(-n2c(C)cc(/C=N\NC(=O)COc3cccc4cccnc34)c2C)c1 | 76.5 | 0 | 0 | 0 | 0 | 0
SMILES | SR-BI HDL uptake | SMARCA2 activ | SR-BI uptake up | Yeast superoxide | Lipid droplet | AHR act
COC(=O)[C@]12CCCCC=C1N(Cc1ccc(OC)cc1)C(=O)[C@@H]2CC(=O)N1CCN(C(=O)c2ccco2)CC1 | - | 0 | - | - | - | -
COC(=O)C1=C(C)N(C)C(=NCc2ccc(OC)cc2)NC1c1cccc(C(F)(F)F)c1 (configuration not stated) | - | 0 | - | - | - | -
CCOC(=O)CSc1nc(-c2ccccc2)nc2c1oc1ccccc12 | 0 | 0 | 0 | 0 | - | 48
CCOc1ccccc1NC(=O)C(OC(=O)c1cc(C)oc1C)c1ccccc1 (configuration not stated) | 0 | 0 | 0 | 0 | 0 | 0
CCCN1CCCCC(NC(=O)c2ccc(F)c(F)c2)C1=O (configuration not stated) | - | 0 | - | - | - | -
O=c1c2ccc([N+](=O)[O-])c3cccc(c32)c2nc3ccccc3n12 | - | - | - | 0 | - | 50
O=C(N/N=C/c1ccc(-c2cccc([N+](=O)[O-])c2)o1)c1ccccc1O | 0 | 0 | 0 | 0 | 0 | 0
O=[N+]([O-])c1ccc(O)c(C=Nc2cccc3ncccc23)c1 | 0 | 0 | 0 | 0 | 0 | 0
Cc1ccc2nc(SCC(=O)NNC(=O)c3ccccc3)[nH]c2c1 | 0 | 0 | 0 | 0 | 0 | 52

Compound activity deposited in PubChem by several laboratories.
